MEKK2 mut-MEK5: MEK5 binding signal on mutant MEKK2 PB1, primary screen, biochemical, multiplex bead flow cytometry, Alexa488-MEK5; AID 1530, 2009; Alexa488-MEK5 binding to MEKK2 mutant; 290,000 tested, 0.35% active; percent response, % at 10 µM; in the data active means percent response above about 24%, passing the limit was not always enough
MEKK2 WT-MEK5: modulators of MEK5 binding to wildtype MEKK2, primary screen, biochemical, multiplex bead flow cytometry, Alexa488-MEK5; binding response (% of control), % at 10 µM; Alexa488-MEK5 binding to MEKK2 WT; actives lie on both sides; 290,000 tested, 1.1% active; in the data active means binding response below about 67% or above about 130%
DNA FID counter: compounds displacing fluorescent DNA intercalator, primary screen, artefact control for HCV NS3 helicase inhibitor project, biochemical, FID fluorescence; DNA fluorescent intercalator displacement; inhibition, % at 7.9 µM; 290,000 tested, 0.17% active; AID 1845, 2009; in the data active means inhibition above about 37%;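 further: higher means more ethidium bromide displaced from hairpin DNA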
MEKK3 PB1 HTS: modulators of MEKK3-MEK5 PB1 binding, primary screen, biochemical, wildtype MEKK3, multiplex bead flow cytometry, Alexa488-MEK5; Mitogen-activated protein kinase kinase kinase 3 (Homo sapiens), Q99759; AID 1529, 2009; bead-based flow cytometry, Alexa488-MEK5 binding to MEKK3; actives lie on both sides; 0 = blocked by unlabeled MEK5, 100 = vehicle; binding response (% of control), % at 10 µM; 290,000 tested, 1.4% active;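 active means binding response more than 3 SD above or below the average of its plate-row segment, actives on both sides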;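 further: Alexa488 bead fluorescence after subtracting the streptavidin-only scavenger bead signal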
Target sequence (Q99759 whole entry, looked up): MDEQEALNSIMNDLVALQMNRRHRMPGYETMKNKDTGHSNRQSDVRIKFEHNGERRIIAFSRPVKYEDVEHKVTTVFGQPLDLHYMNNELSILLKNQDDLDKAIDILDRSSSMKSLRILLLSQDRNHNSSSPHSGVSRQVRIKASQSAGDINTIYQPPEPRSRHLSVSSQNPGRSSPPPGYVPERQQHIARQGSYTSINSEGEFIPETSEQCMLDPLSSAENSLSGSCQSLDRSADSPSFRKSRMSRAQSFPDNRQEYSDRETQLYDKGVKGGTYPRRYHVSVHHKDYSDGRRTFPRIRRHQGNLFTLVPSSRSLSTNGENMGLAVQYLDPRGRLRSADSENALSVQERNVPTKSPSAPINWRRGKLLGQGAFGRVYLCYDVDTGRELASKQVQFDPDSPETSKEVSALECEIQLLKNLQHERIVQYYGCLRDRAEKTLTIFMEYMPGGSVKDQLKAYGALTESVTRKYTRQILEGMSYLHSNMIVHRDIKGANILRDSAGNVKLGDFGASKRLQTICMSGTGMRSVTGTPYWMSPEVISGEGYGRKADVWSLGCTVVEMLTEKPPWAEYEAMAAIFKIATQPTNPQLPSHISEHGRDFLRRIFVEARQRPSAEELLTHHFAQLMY
T cruzi repl: inhibitors of intracellular T. cruzi growth, primary screen, luminescence, NIH3T3 host cells. T. cruzi beta-gal in NIH3T3, 90 h. inhibition, % (no concentration beside the values). 300,000 tested, 1.4% active. AID 1885, 2009;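 active means mean inhibition across valid replicates above about 55%, limit read from the data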;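 further: signal also drops with host cell toxicity which is not excluded here; higher percent means less beta-gal luminescence so fewer parasites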
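Assay system: NIH/3T3 host cells with β-galactosidase reporter T. cruzi; input: 5,000 host fibroblasts per well; compound: single 50 nL compound addition per well in DMSO; timing: ≥90 h infection period, 3 h prior cell attachment; measured by: GalScreen β-gal luminescence, detergent lysis, 60 min; evaluation: percent inhibition of parasite-derived β-gal signal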
NS3 helicase inh: inhibitors of HCV NS3 helicase, primary screen, biochemical, Cy5 molecular beacon fluorescence | Hepatitis C virus NS3 helicase | NS3 helicase DNA unwinding | inhibition, % at 10.9 µM | 290,000 tested, 0.56% active | AID 1800, 2009;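 active means inhibition above the mean of all tested compounds plus 3 SD, set per campaign, cut at about 35% in these data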
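Measured by: Cy5 fluorescence, 0 and 60 min reads / Assay system: NS3 helicase fragment of HCV / Control set: low DMSO, high thioflavine S at 110 µM / Times: 1 h reaction at 25 °C, ATP-initiated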
A number is an active result; i = inactive; nt = not tested or not shown; + = active, no number; [ ] = remark or other dose. A selection: hits, their analogues and other compounds. The true share with any hit is near 4.1%.

SMILES	MEKK2 mut-MEK5	MEKK2 WT-MEK5	DNA FID counter	MEKK3 PB1 HTS	T cruzi repl	NS3 helicase inh
NS(=O)(=O)c1ccc(CCNS(=O)(=O)c2ccc(Cl)nc2)cc1	i	i	i	i	i	i
c1cnc2ccc(C(c3nnnn3C3CCCCC3)N3CCN(C4CCCCC4)CC3)cc2c1 (configuration not stated)	i	i	i	i	69.4	i
O=C(N/N=C/c1ccncc1)c1cc2ccccc2cc1O	i	i	i	i	i	i
Cc1ccc(S(=O)(=O)N(CC(=O)Nc2cccc(N(C)S(C)(=O)=O)c2)c2ccc(Cl)c(Cl)c2)cc1	i	i	i	i	70.0	i
CC1CC(C)(C)Nc2ccc(N=O)cc21 (configuration not stated)	i	i	i	i	98	i
Cc1n[nH]c(=O)c2c(NC(=O)CSc3ccc(Br)cc3)oc(C)c12	nt	nt	nt	nt	i	nt
CCc1ccccc1NC(=O)CCc1c(C)nn(-c2ccc(N3CCOCC3)nn2)c1C	i	i	i	i	i	i
CCCn1c(N)c(N(CCOC)C(=O)Cc2ccc(S(=O)(=O)N3CCOCC3)s2)c(=O)[nH]c1=O	nt	nt	nt	nt	i	nt
Cc1ccc(NC(=S)Nc2ccc3[nH]c(=O)[nH]c3c2)cc1C	i	i	i	i	i	i
O=C(NCCCO)c1ccc2nc(-c3ccco3)c(-c3ccco3)nc2c1	i	i	i	i	nt	i
CCN(CC)C(=O)C(=O)c1ccn(-c2c(C)csc2C(=O)OC)c1	i	i	i	i	i	i
Cc1cc(Nc2cccc(F)c2)nc(-c2ccccc2O)n1	i	i	i	i	56	i
CCCCN1CN(Cc2ccccc2)CNC1=S	i	i	i	i	i	i
O=C(Nc1ccncc1)Nc1ccc(Cl)cc1Cl	i	i	i	i	55.4	i
Cc1ccc(S(=O)(=O)NCCN=Cc2ccc(N(C)C)cc2)cc1	i	61[inhibitor]	i	i	i	i
CCCCOc1ccc(/C=C/C2=CC(C)(C)NC(=S)N2)cc1OCC	i	i	i	i	70	i
Cc1cc(C(=O)OCC(=O)N(CC(C)C)c2c(N)n(Cc3ccccc3)c(=O)[nH]c2=O)c(C)o1	nt	nt	nt	nt	i	nt
CCC1CCCCN1CCCNC(=O)c1cc2c(=O)oc3ccc(C)cc3c2s1 (configuration not stated)	i	153	i	i	i	i
Cc1noc2ncnc(N3CCCC3)c12	i	i	i	i	i	i
Cc1ccc(-c2nc(NCCN(C)C)c3ccccc3n2)cc1	i	i	71	i	i	i
O=S(=O)(c1ccc(Cl)cc1)N1CCC(n2cnc3cc(C(F)(F)F)ccc32)CC1	i	i	i	i	56	i
O=[N+]([O-])c1ccc(/C=N/NC(=S)Nc2ccc(Cl)cc2Cl)s1	i	i	i	i	56.1	i
C/C(=N\NC(=O)c1ccccc1Cl)c1ccccn1	i	i	i	i	55	i
CCC(=O)NS(=O)(=O)c1ccc(-c2c(-c3ccccc3)noc2C)cc1	i	i	nt	i	nt	nt
Cc1cccc(CN2CCCC(C(=O)N3CCc4ccccc4C3)C2)c1 (configuration not stated)	i	i	i	i	55	i
SMILES	MEKK2 mut-MEK5	MEKK2 WT-MEK5	DNA FID counter	MEKK3 PB1 HTS	T cruzi repl	NS3 helicase inh
Cc1cc(=O)n2nc(N3CCC(C(=O)NCCc4ccc(Cl)cc4)CC3)sc2n1	i	i	i	i	i	i
COc1ccc(-n2c(-c3ccc(Br)cc3)n[nH]c2=S)cc1	i	i	i	i	i	i
N/C(Cc1ccc(Cl)cc1)=N\OC(=O)c1cccc2ccccc12	i	i	i	i	65	i
C/C(=N\Nc1nc2ccccc2[nH]1)c1ccc2c(c1)OCO2	i	i	i	i	78	i
O=S(=O)(NCc1ccc(F)cc1)c1cccc(S(=O)(=O)N2CCOCC2)c1	i	i	i	i	i	i
O=C(C[n+]1ccc(-c2nnc3n2CCCCC3)cc1)c1ccc(Cl)cc1	i	i	i	i	i	i
CN1CCN(c2ccc(NC(=O)c3ccc(Oc4ccccc4)cc3)cc2)CC1	27	i	i	i	i	i
Fc1cccc(Cc2noc(CN3CCC(c4ccncc4)CC3)n2)c1	i	i	i	i	66	i
CC(C)(C)NC(=O)CN(C(=O)c1csnn1)c1cccc2c1CCCC2	i	i	i	i	i	i
O=C(Nc1ccccc1C(=O)O)c1cc(S(=O)(=O)N2CCCCC2)c(Cl)cc1Cl	i	i	i	i	58	i
CN(CCOc1ccccc1)CC(O)COCc1ccccc1F (configuration not stated)	i	i	i	i	55	i
Cc1noc(/C=C/c2cccnc2)c1[N+](=O)[O-]	i	i	i	i	59	i
Cc1ccc2[nH]c(O)c(N=Nc3nc4ccccc4s3)c2c1	i	i	i	i	61	i
O=C(OC1C[C@@H]2CC3C[C@H](C1)N2CC3=O)c1c[nH]c2ccccc12 (some centres not stated)	i	i	nt	i	nt	nt
Cc1ccc(NC(=O)NNS(=O)(=O)c2ccc(Br)cc2)cc1	i	i	i	i	i	i
CCC1CCCCN1CCCNC(=O)Cn1c(=O)c2cccn2c2cccnc21 (configuration not stated)	i	i	i	i	i	i
CCOc1cc(CNCCCN2CCOCC2)ccc1OCC(=O)NC(C)(C)C	i	i	i	i	63	i
CCNC(=O)COc1ccc(/C=C2\COc3ccccc3C2=O)cc1OC	i	i	i	i	i	i
S=C(Sc1ccc(Cl)cc1)Sc1ccc(Cl)cc1	i	i	i	i	63	i
Cc1cc[n+](C2=C([O-])c3ccccc3C(=O)/C2=N\S(=O)(=O)c2cccs2)cc1C	i	i	i	i	57	i
CCN(CC)c1ccc(S(=O)(=O)N2CCOCC2)cc1NC(=O)CSc1nncs1	nt	nt	nt	nt	i	nt
Cc1cc(C)nc(CCNC(=O)CC2C(=O)NCCN2Cc2ccccc2)n1 (configuration not stated)	i	i	i	i	i	i
